Data from ChEMBL document CHEMBL1141657, “Synthesis, structure elucidation and identification of antitumoural properties of novel fused 1,2,4-triazine aryl derivatives” (Eur J Med Chem, 2008).
Calls of active or inactive are those of the source. The rule behind the calls is not given here.

What was measured:
[1] = system: SiHa; experiment: Growth inhibition of human SiHa cells assessed as BrdU incorporation at 32.6 uM after 72 hrs by spectrophotometry; format: functional; settings: read-out: GI
Procedure, shortened: (§1)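 Cells were seeded at 10⁴ cells/mL and preincubated. Compounds were dissolved in DMSO and added at two fixed concentrations, then incubated for 72 h. End-point was BrdU labelling with ELISA detection, read spectrophotometrically. Result is % growth inhibition versus untreated controls. Triplicates.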

[2] = Growth inhibition of HSF cells assessed as BrdU incorporation at 32.6 uM after 72 hrs by spectrophotometry; format: cell-based; settings: human, read-out: GI; procedure, shortened: as §1
[3] = Growth inhibition of african green monkey Vero cells assessed as BrdU incorporation at 32.6 uM after 72 hrs by spectrophotometry; format: cell-based; settings: chlorocebus sabaeus, read-out: GI; procedure, shortened: as §1
[4] = Growth inhibition of human LS180 cells assessed as BrdU incorporation at 32.6 uM after 72 hrs by spectrophotometry; format: functional; settings: LS180, 72 h, read-out: GI; procedure, shortened: as §1
[5] = system: T47D; experiment: Growth inhibition of human T47D cells assessed as BrdU incorporation at 32.6 uM after 72 hrs by spectrophotometry; format: functional; settings: read-out: GI
Procedure, shortened: (§2)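 Each cell line was seeded at 10⁴ cells per mL and preincubated. Test agents were dissolved in DMSO, added at two examined concentrations (10 and 50 per mL by mass), and incubated for 72 h. The end-point was BrdU labeling and detection kit III read on an ELISA reader. Percent growth inhibition was calculated against untreated controls, in triplicate.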

[6] = Growth inhibition of HSF cells assessed as BrdU incorporation at 163.0 uM after 72 hrs by spectrophotometry; format: cell-based; settings: human, read-out: GI; procedure, shortened: as §1
[7] = Growth inhibition of african green monkey Vero cells assessed as BrdU incorporation at 163.0 uM after 72 hrs by spectrophotometry; format: cell-based; settings: chlorocebus sabaeus, read-out: GI; procedure, shortened: as §1
[8] = Growth inhibition of human LS180 cells assessed as BrdU incorporation at 163.0 uM after 72 hrs by spectrophotometry; format: functional; settings: LS180, 72 h, read-out: GI; procedure, shortened: as §1
[9] = system: SiHa; experiment: Growth inhibition of human SiHa cells assessed as BrdU incorporation at 163.0 uM after 72 hrs by spectrophotometry; format: functional; settings: read-out: GI; procedure, shortened: as §1
[10] = system: T47D; experiment: Growth inhibition of human T47D cells assessed as BrdU incorporation at 163.0 uM after 72 hrs by spectrophotometry; format: functional; settings: read-out: GI; procedure, shortened: as §2
[11] = system: LS180; experiment: Induction of DNA damage in human LS180 cells at 32.6 uM by pulsed field gel electrophoresis; format: functional, cell-based
Procedure, shortened: (§3)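 After treatment at 32.6, cells were washed twice with PBS. DNA was isolated with lysing buffer plus proteinase K, then purified. Cells were prepared as agarose plugs and run by pulsed field electrophoresis on a 1% agarose gel containing propidium iodide, at 120 V for 1.5 h at room temperature. Experiments were repeated three times.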

[12] = system: SiHa; experiment: Induction of DNA damage in human SiHa cells at 32.6 uM by pulsed field gel electrophoresis; format: functional, cell-based; procedure, shortened: as §3
[13] = system: T47D; experiment: Induction of DNA damage in human T47D cells at 32.6 uM by pulsed field gel electrophoresis; format: functional, cell-based; procedure, shortened: as §3
[14] = Induction of apoptosis in HSF cells after 72 hrs by annexin V-propidium iodide based assay; format: cell-based; settings: human
Procedure, shortened: (§4)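 Cells were exposed for 72 h, then stained with an annexin V-FITC/propidium iodide detection kit. Apoptotic cells were counted by confocal microscopy using a 460–490 nm filter: yellow nuclei were early apoptosis, red were late, and unstained cells were living. 1000 cells were analysed per measurement, three independent measurements in all. Results are mean ± SD.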

[15] = system: T47D; experiment: Induction of apoptosis in human T47D cells after 72 hrs by annexin V-propidium iodide based assay; format: functional; procedure, shortened: as §4
[16] = Cytotoxicity against HSF cells assessed as cell viability at 1 uM after 24 hrs by MTT assay relative to control; format: cell-based; settings: human, read-out: Activity
Procedure, shortened: (§5)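 Normal human skin fibroblasts (HSF, primary line) were exposed to DMSO-dissolved compound for 24 h. Viability was read by MTT tetrazolium reduction and expressed against untreated control set at 100%.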

[17] = Cytotoxicity against HSF cells assessed as cell viability at 50 uM after 24 hrs by MTT assay relative to control; format: cell-based; settings: human, read-out: Activity; procedure, shortened: as §5
[18] = Cytotoxicity against HSF cells assessed as cell viability at 100 uM after 24 hrs by MTT assay relative to control; format: cell-based; settings: human, read-out: Activity; procedure, shortened: as §5
[19] = system: Jurkat; experiment: Cytotoxicity against human Jurkat cells assessed as cell viability at 1 uM after 24 hrs by MTT assay relative to control; format: functional; settings: read-out: Activity
Procedure, shortened: (§6)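 Jurkat T-cell leukaemia line grown in RPMI 1640 with 10% FBS, 2 mM L-glutamine and gentamycin at 37 °C, 5% CO2, kept in log phase. Compounds were dissolved in DMSO and applied for 24 h. Cells were washed in HEPES-buffered medium (pH 7.4) and given MTT at 0.5 mg/mL for 45 min at 37 °C. Formazan was dissolved in DMSO and read at 570 nm. Viability is % of control, from three independent measurements.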

[20] = system: Jurkat; experiment: Cytotoxicity against human Jurkat cells assessed as cell viability at 50 uM after 24 hrs by MTT assay relative to control; format: functional; settings: read-out: Activity; procedure, shortened: as §6
[21] = system: Jurkat; experiment: Cytotoxicity against human Jurkat cells assessed as cell viability at 100 uM after 24 hrs by MTT assay relative to control; format: functional; settings: read-out: Activity; procedure, shortened: as §6
[22] = Growth inhibition of human LS180 cells assessed as BrdU incorporation after 72 hrs by spectrophotometry; format: functional, cell-based; settings: LS180, 72 h
Procedure, shortened: (§7)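 Cancer cells were seeded at 10⁴ cells/mL, preincubated, then exposed for 72 h to DMSO-dissolved compound. Growth was read by BrdU labelling with ELISA spectrophotometry. IC50 was taken from 72 h dose–survival curves. Triplicates.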

[23] = system: SiHa; experiment: Growth inhibition of human SiHa cells assessed as BrdU incorporation after 72 hrs by spectrophotometry; format: functional, cell-based; procedure, shortened: as §7
[24] = system: T47D; experiment: Growth inhibition of human T47D cells assessed as BrdU incorporation after 72 hrs by spectrophotometry; format: functional, cell-based; procedure, shortened: as §7
[25] = system: Jurkat; experiment: Cytotoxicity against human Jurkat cells assessed as decrease in cell viability after 24 hrs by MTT assay; format: functional, cell-based
Procedure, shortened: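 Jurkat cells grown in RPMI 1640/10% FBS at 37 °C, 5% CO2, with 24 h exposure to DMSO-dissolved compound. Read-out was MTT reduction: 0.5 mg/mL in HEPES-buffered medium for 45 min, formazan in DMSO, absorbance at 570 nm. IC50 was taken from 24 h dose–survival curves.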

Work on NNC(=O)c1nnc2n(c1=O)CCN2c1cccc(Cl)c1 yielded an inhibition of growth at 32.6 µM [1] of 45%, an inhibition at 72 h, 32.6 µM [2] of 0% and an inhibition at 72 h, 32.6 µM [3] of 20%. For the same molecule, the inhibition of growth at 32.6 µM [4] was 42%, the inhibition of growth at 32.6 µM [5] was 26% and the inhibition at 72 h, 163 µM [6] was 0%. The inhibition at 72 h, 163 µM [7] was 29%, the inhibition of growth at 163 µM [8] was 54% and the inhibition of growth at 163 µM [9] was 63%. For the same molecule, the inhibition of growth at 163 µM [10] was 40%, the Activity [11] was “Active” and the Activity [12] was “Active”. The Activity [13] was “Active”, the Activity [14] was 1% and the Activity [15] was 8.5%. The viability at 24 h, 1 µM [16] was 108%, the viability at 24 h, 50 µM [17] was 113% and the viability at 24 h, 100 µM [18] was 105%. For the same molecule, the viability at 1 µM [19] was 100%, the viability at 50 µM [20] was 116% and the viability at 100 µM [21] was 115%. The IC50 [22] was > 100 µM, the IC50 [23] was 75.4 µM and the IC50 [24] was > 100 µM. The IC50 [25] was > 100 µM.
